# pIC50: −log10 of the molar value.
# Assays:
# C6 [1] = test: C6 cell growth in soft agar with continuous treatment; format: functional, cell-based, Rattus norvegicus; settings: Rattus norvegicus, C6
# Procedure, shortened: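 C6 rat glioma cells (F10 Ham's with 15% horse serum, 2.5% fetal calf serum) exposed 3 days to a concentration series, then plated in soft agar with compound still present at the same concentration; colonies stained and counted after two weeks. IC50; mean of two experiments, each in duplicate.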
# C6 [2] = test: Inhibition of C6 cell proliferation in sulforhodamine B assay; format: functional, cell-based, Rattus norvegicus; settings: Rattus norvegicus, C6
# Procedure, shortened: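 C6 rat glioma cells (F10 Ham's, 15% horse serum, 2.5% fetal calf serum) seeded and allowed 24 h to attach, then given serial 2-fold compound dilutions; 4 d at 37 °C, 5% CO2; growth read by sulforhodamine B staining. IC50; mean of two experiments, each in triplicate.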
# SK-OV-3 [3] = test: Difference in days for treated (T) and control (C) SK-OV-3 cell tumors to reach 750 mg in mice at 20.3 mg/kg peroral dose, days 20-34 administration; format: functional; settings: route oral
# Procedure, shortened: (§1)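 Nude mice (NCr nu/nu), 18–22 g, 6–8 per group, randomized and implanted with serially passaged tumor fragments in the right axilla on day 0. Dosed by average cage weight. Vehicle was 50 mM sodium lactate buffer, pH 4.0, or a 0.5% methyl cellulose suspension for one compound. Cisplatin was given in saline. T − C is the difference in days for treated and control tumors to reach 750 mg.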
# Mus musculus [4] = test: Difference in days for treated (T) and control (C) PDGF-transfected fibroblast tumors to reach 750 mg in mice at 15 mg/kg peroral dose, days 1-15 administration; format: functional; settings: route oral; procedure, shortened: as §1
# HT-29 [5] = test: Difference in days for treated (T) and control (C) HT-29 cell tumors to reach 750 mg in mice at 10.2 mg/kg peroral dose, days 15-29 administration; format: functional; settings: route oral; procedure, shortened: as §1
# MCF7 [6] = test: Difference in days for treated (T) and control (C) MCF-7 cell tumors to reach 750 mg in mice at 12 mg/kg peroral dose, days 1-15 administration; format: functional; settings: route oral; procedure, shortened: as §1
# C6 [7] = test: Difference in days for treated (T) and control (C) C6 glioma cell tumors to reach 750 mg in mice at 10 mg/kg peroral dose, days 1-15 administration; format: functional; settings: route oral; procedure, shortened: as §1
# COLO 205 [8] = test: Net reduction in tumor burden between first and last treatments of COLO 205 cell tumors in mice at 10 mg/kg peroral dose, days 14-28 administration; format: functional; settings: route oral
# Procedure, shortened: (§2)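 NCr nu/nu nude mice (18–22 g, 6–8 per group, randomized) had tumor fragments, kept by serial passage in nude mice, implanted in the right axilla on day 0. Mice were dosed by average cage weight on the listed days, over a range from toxic to ineffective doses. Vehicle was 50 mM sodium lactate pH 4.0 or 0.5% methyl cellulose suspension. Net log cell kill was taken between first and last treatments.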
# COLO 205 [9] = test: Difference in days for treated (T) and control (C) COLO 205 cell tumors to reach 750 mg in mice at 10 mg/kg peroral dose, days 14-28 administration; format: functional; settings: route oral; procedure, shortened: as §1
# HT-29 [10] = test: Net reduction in tumor burden between first and last treatments of HT-29 cell tumors in mice at 10.2 mg/kg peroral dose, days 15-29 administration; format: functional; settings: route oral; procedure, shortened: as §2
# MCF7 [11] = test: Net reduction in tumor burden between first and last treatments of MCF-7 cell tumors in mice at 12 mg/kg peroral dose, days 1-15 administration; format: functional; settings: route oral; procedure, shortened: as §2
# SK-OV-3 [12] = test: Net reduction in tumor burden between first and last treatments of SK-OV-3 cell tumors in mice at 20.3 mg/kg peroral dose, days 20-34 administration; format: functional; settings: route oral; procedure, shortened: as §2
# Mus musculus [13] = test: Net reduction in tumor burden between first and last treatments of PDGF-transfected fibroblast cells in mice at 15 mg/kg peroral dose, days 1-15 administration; format: functional; settings: route oral; procedure, shortened: as §2
# A-431 [14] = test: Net reduction in tumor burden between first and last treatments in A431 cell tumors in mice at 20 mg/kg peroral dose, days 7-21 administration; format: functional; settings: route oral; procedure, shortened: as §2
# C6 [15] = test: Net reduction in tumor burden between first and last treatments of C6 glioma cell tumors in mice at 10 mg/kg peroral dose, days 1-15 administration; format: functional; settings: route oral; procedure, shortened: as §2
# C6 [16] = test: Net reduction in tumor burden between first and last treatments of C6 glioma cell tumors in mice at 5 mg/kg peroral dose, days 1-15 administration; format: functional; settings: route oral; procedure, shortened: as §2
# A-431 [17] = test: Difference in days for treated (T) and control (C) A431 cell tumors to reach 750 mg in mice at 20 mg/kg peroral dose, days 7-21 administration; format: functional; settings: route oral; procedure, shortened: as §1
# SK-OV-3 [18] = test: Weight change of SK-OV-3 cell tumors in mice at 20.3 mg/kg peroral dose, days 20-34 administration; format: functional; settings: route oral
# Procedure, shortened: (§3)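 Nude mice (NCr nu/nu, 18–22 g, 6–8 per group) were randomized and implanted with serially passaged tumor fragments in the right axilla on day 0. Oral dosing was based on average cage weight, on the days stated, over a dose range from toxic to ineffective. Vehicle was 50 mM sodium lactate buffer, pH 4.0, or 0.5% methyl cellulose suspension. Host weight change is reported as maximum treatment-related loss.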
# Mus musculus [19] = test: Weight change of PDGF-transfected fibroblast cells in mice at 15 mg/kg peroral dose, days 1-15 administration; format: functional; settings: route oral; procedure, shortened: as §3
# MCF7 [20] = test: Weight change of MCF-7 tumor cells in mice at 12 mg/kg peroral dose, days 1-15 administration; format: functional, organism-based; design: dose 12 mg/kg
# Procedure, shortened: (§4)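 Tumor-bearing nude mice (NCr nu/nu, 18–22 g, 6–8 per group) were implanted in the right axilla with tumor fragments on day 0 and dosed by average cage weight. Vehicle was 50 mM sodium lactate pH 4.0, or 0.5% methyl cellulose suspension; cisplatin was given in saline. Host body weight change is given as the maximum treatment-related weight loss.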
# A-431 [21] = test: Weight change of A431 cell tumor in mice at 20 mg/kg peroral dose, days 7-21 administration; format: functional; settings: route oral; procedure, shortened: as §4
# C6 [22] = test: Weight change of C6 glioma cell tumor in mice at 10 mg/kg peroral dose, days 1-15 administration; format: functional, organism-based; design: dose 10 mg/kg; procedure, shortened: as §4
# C6 [23] = test: Weight change of C6 glioma tumor cells in mice at 5 mg/kg peroral dose, days 1-15 administration; format: functional, Mus musculus; settings: route oral; procedure, shortened: as §4
# COLO 205 [24] = test: Weight change of COLO 205 tumor cells in mice at 10 mg/kg peroral dose, days 14-28 administration; format: functional; settings: route oral; procedure, shortened: as §4
# HT-29 [25] = test: Weight change of HT-29 tumor cells in mice at 10.2 mg/kg peroral dose, days 15-29 administration; format: functional; settings: route oral; procedure, shortened: as §4
# NIH3T3 [26] = test: Growth of NIH3T3 cell colonies in soft agar with continuous treatment; format: functional, cell-based; settings: Mus musculus
# Procedure, shortened: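 Soft agar cloning used PDGF-B-transfected NIH3T3 (NIH3T3/PDGF) cells. Cells were exposed 3 days to a concentration series, then plated in soft agar with the matching compound concentration kept present. Colonies were stained and counted after two weeks. IC50; mean of two experiments, each in duplicate.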
# NIH3T3 [27] = test: Growth of NIH3T3 cell colonies in soft agar with discontinued treatment; format: functional, cell-based; settings: Mus musculus
# Procedure, shortened: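 PDGF-B-transfected NIH3T3 (NIH3T3/PDGF) cells exposed 3 days to a concentration series, washed free of inhibitor, plated in drug-free soft agar; colonies stained and counted after two weeks. IC50; mean of two experiments, each in duplicate.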
# NIH3T3/PDGF = test: Weight change of NIH3T3/PDGF cell tumors in mice at 9.5 mg/kg peroral dose, days 1-15 administration; settings: route oral
# C6 glioma = test: Difference in days for treated (T) and control (C) C6 glioma tumors to reach 750 mg in mice at 5 mg/kg peroral dose, days 1-15 administration; settings: route oral
# Mus musculus [28] = test: Net reduction in tumor burden between first and last treatments in PDGF-transfected fibroblast cells in mice at 9.5 mg/kg peroral dose, days 1-15 administration; settings: route oral
# Mus musculus [29] = test: Difference in days for treated (T) and control (C) PDGF-transfected fibroblast tumors to reach 750 mg in mice at 9.5 mg/kg peroral dose, days 1-15 administration; settings: route oral
smiles,measurement,setting,value
CCN(CC)CCOc1ccc(Nc2ncc3cc(-c4c(Cl)cccc4Cl)c(=O)n(C)c3n2)cc1 [PD-0166285],pIC50,C6 [1],6.92
same,pIC50,C6 [2],6.47
same,T-C,SK-OV-3 [3],10.6 days
same,T-C,Mus musculus [4],2.2 days
same,T-C,HT-29 [5],9.6 days
same,T-C,MCF7 [6],1.1 days
same,T-C,C6 [7],0.4 days
same,Net cell kill,COLO 205 [8],-0.7 log10
same,T-C,COLO 205 [9],0.6 days
same,Net cell kill,HT-29 [10],-0.2 log10
same,Net cell kill,MCF7 [11],-0.6 log10
same,Net cell kill,SK-OV-3 [12],-0.1 log10
same,Net cell kill,Mus musculus [13],-1.8 log10
same,Net cell kill,A-431 [14],-0.5 log10
same,Net cell kill,C6 [15],-1 log10
same,Net cell kill,C6 [16],-0.8 log10
same,T-C,A-431 [17],3.7 days
same,Weight change,SK-OV-3 [18],-4 g
same,Weight change,Mus musculus [19],-0.4 g
same,Weight change,MCF7 [20],Weight gain
same,Weight change,A-431 [21],-3.1 g
same,Weight change,C6 [22],Weight gain
same,Weight change,C6 [23],-0.1 g
same,Weight change,COLO 205 [24],-4 g
same,Weight change,HT-29 [25],0 g
same,pIC50,NIH3T3 [26],8.96
same,pIC50,NIH3T3 [27],8.00
same,Weight change,NIH3T3/PDGF,-4.1 g
same,T-C,C6 glioma,0.3 days
same,Net cell kill,Mus musculus [28],-1.6 log10
same,T-C,Mus musculus [29],3.3 days

# Reference: ChEMBL document CHEMBL1131066, “2-Substituted aminopyrido[2,3-d]pyrimidin-7(8H)-ones. structure-activity relationships against selected tyrosine kinases and in vitro and in vivo anticancer activity” (J Med Chem, 1998)
